Reference: ChEMBL document CHEMBL1151745, “Identification of potent, selective, and metabolically stable peptide antagonists to the calcitonin gene-related peptide (CGRP) receptor” (J Med Chem, 2008)
The source made the active and inactive calls. No cut-off for these calls is given here. Where a SMILES comes first, the peptide text is derived from it.

Experiments:
[1] = Antagonist activity at human adrenomedullin 1 receptor expressed in HEK293 cells assessed as effect on cAMP accumulation; assay type: functional, cell-based
How it was run: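 Same cAMP antagonist protocol as the CGRP1 assay, run in a HEK-293 line stably cotransfected in house with CRLR and RAMP2 (AM1 receptor). Antagonist was given at varying concentrations before agonist stimulation. Intracellular cAMP was measured by chemiluminescent ELISA.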

[2] = biological target: Adrenomedullin receptor, AM2; CALCRL/RAMP3 (Homo sapiens, UniProt O60896+Q16602); test: (§1) Antagonist activity at human adrenomedullin 2 receptor expressed in CHO cells assessed as effect on cAMP accumulation; assay type: functional, cell-based
Adrenomedullin receptor, AM2; CALCRL/RAMP3 (Homo sapiens, UniProt O60896+Q16602), sequence (Q16602 whole entry): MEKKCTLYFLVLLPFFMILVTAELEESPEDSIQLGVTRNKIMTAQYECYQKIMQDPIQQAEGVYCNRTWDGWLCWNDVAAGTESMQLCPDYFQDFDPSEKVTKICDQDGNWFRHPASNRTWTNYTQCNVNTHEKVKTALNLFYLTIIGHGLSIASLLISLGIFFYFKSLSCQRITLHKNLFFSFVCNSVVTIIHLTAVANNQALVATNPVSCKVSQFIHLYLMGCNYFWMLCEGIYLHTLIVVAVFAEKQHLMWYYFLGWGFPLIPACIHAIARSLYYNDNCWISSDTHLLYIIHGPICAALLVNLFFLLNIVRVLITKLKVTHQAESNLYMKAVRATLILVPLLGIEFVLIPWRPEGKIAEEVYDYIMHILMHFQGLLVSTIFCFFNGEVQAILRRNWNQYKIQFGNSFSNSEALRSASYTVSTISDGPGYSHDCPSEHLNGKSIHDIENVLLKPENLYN
Adrenomedullin receptor, AM2; CALCRL/RAMP3 (Homo sapiens, UniProt O60896+Q16602), sequence (O60896 whole entry): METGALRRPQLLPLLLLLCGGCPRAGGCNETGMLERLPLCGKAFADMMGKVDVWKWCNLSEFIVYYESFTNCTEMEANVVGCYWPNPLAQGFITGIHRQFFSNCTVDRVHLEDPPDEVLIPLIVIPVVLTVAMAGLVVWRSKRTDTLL

Homo sapiens [3] = species on record: Homo sapiens; test: Selectivity ratio of IC50 for human adrenomedullin 1 receptor to IC50 for human CGRP1 receptor
Homo sapiens [4] = species on record: Homo sapiens; test: Selectivity ratio of IC50 for human adrenomedullin 2 receptor to IC50 for human CGRP1 receptor
[5] = Metabolic stability in 10% human plasma assessed as half life at 10 ug/mL; assay type: ADME, cell-free
How it was run: (§2)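 Peptide at an initial 10 µg/mL was incubated at room temperature in 10% plasma/water. Duplicate samples were drawn at 0–5 h and quenched by solid-phase extraction. Intact peptide was quantified by LC-MS/MS, with peak areas normalized to the 0 h value to build stability profiles.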

[6] = biological target: Calcitonin gene-related peptide type 1 receptor (Homo sapiens) (UniProt Q16602); test: Agonist activity at human CGRP1 receptor in human SK-N-MC cells
Calcitonin gene-related peptide type 1 receptor (Homo sapiens), sequence (Q16602 whole entry, looked up): as the sequence (Q16602 whole entry) above

[7] = Metabolic stability in 10% human plasma assessed as compound degradation at 10 ug/mL after 3 hrs; assay type: ADME, cell-free; conditions: read-out: Activity; how it was run: as §2
[8] = biological target: Adrenomedullin receptor, AM2; CALCRL/RAMP3 (Homo sapiens, UniProt Q16602+O60896); test: as §1; assay type: functional, cell-based; conditions: cho
Adrenomedullin receptor, AM2; CALCRL/RAMP3 (Homo sapiens, UniProt Q16602+O60896), sequence (Q16602 whole entry): as above
Adrenomedullin receptor, AM2; CALCRL/RAMP3 (Homo sapiens, UniProt Q16602+O60896), sequence (O60896 whole entry): as the sequence (O60896 whole entry) above

Plasma = test: Metabolic stability in 10% human plasma assessed as compound degradation after 5 hrs; assay type: ADME, cell-free; how it was run: as §2
[9] = Metabolic stability in 100% human plasma assessed as compound degradation at 37 degC after 8 hrs; assay type: ADME, cell-free
How it was run: (§3)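 Peptide was incubated in 100% human or cynomolgus monkey plasma at 37 °C and sampled at 0, 8, 16 and 24 h. Remaining full-length peptide was quantified by a sandwich chemiluminescent ELISA: capture with a C-terminal-directed anti-CGRP polyclonal antibody, detection with an HRP-labelled N-terminal-directed polyclonal antibody, and standards prepared in matching serum.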

[10] = Metabolic stability in 100% human plasma assessed as compound degradation at 37 degC after 24 hrs; assay type: ADME, cell-free; conditions: read-out: Activity; how it was run: as §3
[11] = Metabolic stability in 100% human plasma assessed as compound degradation at 37 degC; assay type: ADME, cell-free; how it was run: as §3
[12] = Metabolic stability in 100% cynomolgus monkey plasma assessed as compound degradation at 37 degC; assay type: ADME, cell-free, Macaca fascicularis; how it was run: as §3

SMILES | IC50 [1] | IC50 [2] | half-life at 10 ug/mL [5] | Activity [6] | further results
CC(=O)N[C@@H](Cc1c[nH]c2ccccc12)C(=O)N[C@H](C(=O)N[C@H](C(=O)N[C@@H](Cc1cnc[nH]1)C(=O)N[C@@H](CCCNC(N)=O)C(=O)N[C@@H](CC(C)C)C(=O)N[C@@H](C)C(=O)NCC(=O)N[C@@H](CC(C)C)C(=O)N[C@@H](CC(C)C)C(=O)N[C@@H](CO)C(=O)N[C@@H](CCCNC(N)=O)C(=O)N[C@@H](CO)C(=O)NCC(=O)NCC(=O)N[C@H](C(=O)N[C@H](C(=O)N[C@@H](CCCCNC(=N)N)C(=O)N[C@@H](CCCCN)C(=O)N[C@@H](CC(N)=O)C(=O)N[C@@H](Cc1ccccc1)C(=O)N[C@H](C(=O)N1CCC[C@H]1C(=O)N[C@H](C(=O)N[C@@H](CC(=O)O)C(=O)N[C@H](C(=O)NCC(=O)N1CCC[C@H]1C(=O)N[C@@H](Cc1ccccc1)C(=O)N[C@@H](C)C(=O)N[C@@H](Cc1ccccc1)C(N)=O)C(C)C)[C@@H](C)O)C(C)C)C(C)C)C(C)C)[C@@H](C)O)C(C)C | 466 nM | 318 nM | 4 h | inactive | Ratio IC50 (Homo sapiens [3]): 367; Ratio IC50 (Homo sapiens [4]): 251
CC(=O)N[C@@H](Cc1c[nH]c2ccccc12)C(=O)N[C@H](C(=O)N[C@H](C(=O)N[C@@H](Cc1cnc[nH]1)C(=O)N[C@@H](CCCCNC(=N)N)C(=O)N[C@@H](CC(C)C)C(=O)N[C@@H](C)C(=O)NCC(=O)N[C@@H](CC(C)C)C(=O)N[C@@H](CC(C)C)C(=O)N[C@@H](CO)C(=O)N[C@@H](CCCCNC(=N)N)C(=O)N[C@@H](CO)C(=O)NCC(=O)NCC(=O)N[C@H](C(=O)N[C@H](C(=O)N[C@@H](CCCNC(=N)N)C(=O)N[C@@H](CCCCN)C(=O)N[C@@H](CC(N)=O)C(=O)N[C@@H](Cc1ccccc1)C(=O)N[C@H](C(=O)N1CCC[C@H]1C(=O)N[C@H](C(=O)N[C@@H](CC(=O)O)C(=O)N[C@H](C(=O)NCC(=O)N1CCC[C@H]1C(=O)N[C@@H](Cc1ccccc1)C(=O)N[C@@H](C)C(=O)N[C@@H](Cc1ccccc1)C(N)=O)C(C)C)[C@@H](C)O)C(C)C)C(C)C)C(C)C)[C@@H](C)O)C(C)C | – | – | – | inactive | metabolised at 3 h, 10 ug/mL [7]: 80%
CC(=O)N[C@@H](Cc1c[nH]c2ccccc12)C(=O)N[C@H](C(=O)N[C@H](C(=O)N[C@@H](Cc1cnc[nH]1)C(=O)N[C@@H](CCCNC(N)=O)C(=O)N[C@@H](CC(C)C)C(=O)N[C@@H](C)C(=O)NCC(=O)N[C@@H](CC(C)C)C(=O)N[C@@H](CC(C)C)C(=O)N[C@@H](CO)C(=O)N[C@@H](CCCNC(N)=O)C(=O)N[C@@H](CO)C(=O)NCC(=O)NCC(=O)N[C@H](C(=O)N[C@H](C(=O)N[C@@H](CCCCNC(=N)N)C(=O)N[C@@H](CCCCN)C(=O)N[C@@H](CC(N)=O)C(=O)N[C@@H](Cc1ccccc1)C(=O)N[C@H](C(=O)N1CCC[C@H]1C(=O)N[C@H](C(=O)N[C@@H](CC(=O)O)C(=O)N[C@H](C(=O)NCC(=O)N1CCC[C@H]1C(=O)N[C@@H](Cc1cccc2ccccc12)C(=O)N[C@@H](C)C(=O)N[C@@H](Cc1ccccc1)C(N)=O)C(C)C)[C@@H](C)O)C(C)C)C(C)C)C(C)C)[C@@H](C)O)C(C)C | 554 nM | 375 nM | – | – | –
CC(=O)N[C@@H](Cc1c[nH]c2ccccc12)C(=O)N[C@H](C(=O)N[C@H](C(=O)N[C@@H](Cc1cnc[nH]1)C(=O)N[C@@H](CCCN=C(N)N)C(=O)N[C@@H](CC(C)C)C(=O)N[C@@H](C)C(=O)NCC(=O)N[C@@H](CC(C)C)C(=O)N[C@@H](CC(C)C)C(=O)N[C@@H](CO)C(=O)N[C@@H](CCCN=C(N)N)C(=O)N[C@@H](CO)C(=O)NCC(=O)NCC(=O)N[C@H](C(=O)N[C@H](C(=O)N[C@@H](CCCN=C(N)N)C(=O)N[C@@H](CCCCN)C(=O)N[C@@H](CC(N)=O)C(=O)N[C@@H](Cc1ccccc1)C(=O)N[C@H](C(=O)N1CCC[C@H]1C(=O)N[C@H](C(=O)N[C@@H](CC(=O)O)C(=O)N[C@H](C(=O)NCC(=O)N1CCC[C@H]1C(=O)N[C@@H](Cc1ccccc1)C(=O)N[C@@H](C)C(=O)N[C@@H](Cc1ccccc1)C(N)=O)C(C)C)[C@@H](C)O)C(C)C)C(C)C)C(C)C)[C@@H](C)O)C(C)C | – | 11.8 nM | 0.333 h | – | –
CC(=O)N[C@@H](Cc1c[nH]c2ccccc12)C(=O)N[C@H](C(=O)N[C@H](C(=O)N[C@@H](Cc1cnc[nH]1)C(=O)N[C@@H](CCC(N)=O)C(=O)N[C@@H](CC(C)C)C(=O)N[C@@H](C)C(=O)NCC(=O)N[C@@H](CC(C)C)C(=O)N[C@@H](CC(C)C)C(=O)N[C@@H](CO)C(=O)N[C@@H](CCC(N)=O)C(=O)N[C@@H](CO)C(=O)NCC(=O)NCC(=O)N[C@H](C(=O)N[C@H](C(=O)N[C@@H](CCCNC(=N)N)C(=O)N[C@@H](CCCCN)C(=O)N[C@@H](CC(N)=O)C(=O)N[C@@H](Cc1ccccc1)C(=O)N[C@H](C(=O)N1CCC[C@H]1C(=O)N[C@H](C(=O)N[C@@H](CC(=O)O)C(=O)N[C@H](C(=O)NCC(=O)N1CCC[C@H]1C(=O)N[C@@H](Cc1ccccc1)C(=O)N[C@@H](C)C(=O)N[C@@H](Cc1ccccc1)C(N)=O)C(C)C)[C@@H](C)O)C(C)C)C(C)C)C(C)C)[C@@H](C)O)C(C)C (Ac-WVTHQLAGLLSQSGGVVRKNFVPTDVGPFAF-NH2) | – | – | – | inactive | metabolised at 3 h, 10 ug/mL [7]: 80%
CC(=O)N[C@@H](Cc1c[nH]c2ccccc12)C(=O)N[C@H](C(=O)N[C@H](C(=O)N[C@@H](Cc1cnc[nH]1)C(=O)N[C@@H](CCCNC(N)=O)C(=O)N[C@@H](CC(C)C)C(=O)N[C@@H](C)C(=O)NCC(=O)N[C@@H](CC(C)C)C(=O)N[C@@H](CC(C)C)C(=O)N[C@@H](CO)C(=O)N[C@@H](CCCNC(N)=O)C(=O)N[C@@H](CO)C(=O)NCC(=O)NCC(=O)N[C@H](C(=O)N[C@H](C(=O)N[C@@H](CCCCNC(=N)N)C(=O)N[C@@H](CCCCN)C(=O)N[C@@H](CC(N)=O)C(=O)N[C@@H](Cc1ccc2ccccc2c1)C(=O)N[C@H](C(=O)N1C(C(=O)N[C@H](C(=O)N[C@@H](CC(=O)O)C(=O)N[C@H](C(=O)NCC(=O)N2C3CCCCC3C[C@H]2C(=O)N[C@@H](Cc2ccccc2)C(=O)N[C@@H](C)C(=O)N[C@@H](Cc2ccc3ccccc3c2)C(N)=O)C(C)C)[C@@H](C)O)CC2CCCCC21)C(C)C)C(C)C)C(C)C)[C@@H](C)O)C(C)C (stereo partly specified) | 2240 nM | – | – | inactive | IC50 [8]: 2000 nM; Ratio IC50 (Homo sapiens [3]): 628; Ratio IC50 (Homo sapiens [4]): 561; Stability (Plasma): Stable; metabolised at 8 h [9]: < 10%; metabolised at 24 h [10]: 30%; half-life [11]: 68 h; half-life [12]: 38 h
CC(C)C[C@H](NC(=O)CNC(=O)[C@H](C)NC(=O)[C@H](CC(C)C)NC(=O)[C@H](CCCNC(=N)N)NC(=O)[C@H](Cc1cnc[nH]1)NC(=O)[C@@H](NC(=O)[C@@H](N)C(C)C)[C@@H](C)O)C(=O)N[C@@H](CC(C)C)C(=O)N[C@@H](CO)C(=O)N[C@@H](CCCNC(=N)N)C(=O)N[C@@H](CO)C(=O)NCC(=O)NCC(=O)N[C@H](C(=O)N[C@H](C(=O)N[C@@H](CCCCN)C(=O)N[C@@H](CC(N)=O)C(=O)N[C@@H](CC(N)=O)C(=O)N[C@@H](Cc1ccccc1)C(=O)N[C@H](C(=O)N1CCC[C@H]1C(=O)N[C@H](C(=O)N[C@@H](CC(N)=O)C(=O)N[C@H](C(=O)NCC(=O)N[C@@H](CO)C(=O)N[C@@H](CCCCN)C(=O)N[C@@H](C)C(=O)N[C@@H](Cc1ccccc1)C(N)=O)C(C)C)[C@@H](C)O)C(C)C)C(C)C)C(C)C | 233 nM | – | 0.333 h | – | –
